Reference: ChEMBL document CHEMBL3046055, “Synthesis and herbicidal activity of novel N-(2,2,2)-trifluoroethylpyrazole derivatives” (J Agric Food Chem, 2010)

Experiments:
Zea mays = assay: Toxicity against Zea mays var. SHEN DAN 17 (maize) assessed induction of crop injury at 800 g ai/ha using pre-emergence treatment protocol under field trials conditions measured 30 days post soil treatment; type: organism-based; conditions: in vivo, other, 720 h
In short: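 Pre-emergence application to soil surface within 24 h after maize planting, at 300, 400, 600 or 800 g a.i. ha^-1. Fresh weight of aerial plant parts measured 30 days later; percentage inhibition calculated relative to water-sprayed control.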

Convolvulus arvensis = assay: Herbicidal activity against Convolvulus arvensis assessed as inhibition of fresh weed plant weights at 600 g ai/ha using pre-emergence treatment protocol under field trials conditions measured 30 days post soil treatment relative to untreated control; type: functional; conditions: 720 h
In short: (§1)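 Field pre-emergence trial. Treatments were applied to the soil surface within 24 h after maize planting, at 300, 400, 600 and 800 g a.i. ha^-1. Fresh weight of aerial plant parts was measured 30 days later, and percent inhibition calculated relative to the water-sprayed control.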

Portulaca oleracea [1] = assay: Herbicidal activity against Portulaca oleracea assessed as inhibition of fresh weed plant weights at 400 g ai/ha using pre-emergence treatment protocol under field trials conditions measured 30 days post soil treatment relative to untreated control; type: functional; conditions: 720 h; in short: as §1
Portulaca oleracea [2] = assay: Herbicidal activity against Portulaca oleracea assessed as inhibition of fresh weed plant weights at 300 g ai/ha using pre-emergence treatment protocol under field trials conditions measured 30 days post soil treatment relative to untreated control; type: functional; conditions: 720 h; in short: as §1
Eleusine indica [3] = assay: Herbicidal activity against Eleusine indica assessed as inhibition of fresh weed plant weights at 800 g ai/ha using pre-emergence treatment protocol under field trials conditions measured 30 days post soil treatment relative to untreated control; type: functional; conditions: 720 h; in short: as §1
Eleusine indica [4] = assay: Herbicidal activity against Eleusine indica assessed as inhibition of fresh weed plant weights at 600 g ai/ha using pre-emergence treatment protocol under field trials conditions measured 30 days post soil treatment relative to untreated control; type: functional; conditions: 720 h; in short: as §1
Eleusine indica [5] = assay: Herbicidal activity against Eleusine indica assessed as inhibition of fresh weed plant weights at 300 g ai/ha using pre-emergence treatment protocol under field trials conditions measured 30 days post soil treatment relative to untreated control; type: functional; conditions: 720 h; in short: as §1
Echinochloa crus-galli [6] = assay: Herbicidal activity against Echinochloa crus-galli (barnyard grass) assessed as inhibition of fresh weed plant weights at 800 g ai/ha using pre-emergence treatment protocol under field trials conditions measured 30 days post soil treatment relative to untreated control; type: functional; conditions: 720 h; in short: as §1
Echinochloa crus-galli [7] = assay: Herbicidal activity against Echinochloa crus-galli (barnyard grass) assessed as inhibition of fresh weed plant weights at 600 g ai/ha using pre-emergence treatment protocol under field trials conditions measured 30 days post soil treatment relative to untreated control; type: functional; conditions: 720 h; in short: as §1
Echinochloa crus-galli [8] = assay: Herbicidal activity against Echinochloa crus-galli (barnyard grass) assessed as inhibition of fresh weed plant weights at 400 g ai/ha using pre-emergence treatment protocol under field trials conditions measured 30 days post soil treatment relative to untreated control; type: functional; conditions: 720 h; in short: as §1
Echinochloa crus-galli [9] = assay: Herbicidal activity against Echinochloa crus-galli (barnyard grass) assessed as inhibition of fresh weed plant weights at 300 g ai/ha using pre-emergence treatment protocol under field trials conditions measured 30 days post soil treatment relative to untreated control; type: functional; conditions: 720 h; in short: as §1
Portulaca oleracea [10] = assay: Herbicidal activity against Portulaca oleracea assessed as inhibition of fresh weed plant weights at 600 g ai/ha using pre-emergence treatment protocol under greenhouse conditions relative to untreated control; type: functional
In short: (§2)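 Pre-emergence test in plastic pots kept in a greenhouse at 22-25 °C. Fresh weight of aerial plant parts was measured 20 days later, and percent inhibition calculated relative to water-sprayed controls. Metolachlor served as the positive control. Three replicates were run per concentration.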

Portulaca oleracea [11] = assay: Herbicidal activity against Portulaca oleracea assessed as inhibition of fresh weed plant weights at 300 g ai/ha using pre-emergence treatment protocol under greenhouse conditions relative to untreated control; type: functional; in short: as §2
Portulaca oleracea [12] = assay: Herbicidal activity against Portulaca oleracea assessed as inhibition of fresh weed plant weights at 150 g ai/ha using pre-emergence treatment protocol under greenhouse conditions relative to untreated control; type: functional; in short: as §2
Echinochloa crus-galli [13] = assay: Herbicidal activity against Echinochloa crus-galli (barnyard grass) assessed as inhibition of fresh weed plant weights at 300 g ai/ha using pre-emergence treatment protocol under greenhouse conditions relative to untreated control; type: functional; in short: as §2
Digitaria sanguinalis [14] = assay: Herbicidal activity against Digitaria sanguinalis (hairy crabgrass) assessed as inhibition of fresh weed plant weights at 300 g ai/ha using pre-emergence treatment protocol under greenhouse conditions relative to untreated control; type: functional; in short: as §2
Digitaria sanguinalis [15] = assay: Herbicidal activity against Digitaria sanguinalis (hairy crabgrass) assessed as inhibition of fresh weed plant weights at 150 g ai/ha using pre-emergence treatment protocol under greenhouse conditions relative to untreated control; type: functional; in short: as §2
Eleusine indica [16] = assay: Herbicidal activity against Eleusine indica assessed as inhibition of fresh weed plant weights at 600 g ai/ha using pre-emergence treatment protocol under greenhouse conditions relative to untreated control; type: functional; in short: as §2
Digitaria sanguinalis [17] = assay: Herbicidal activity against Digitaria sanguinalis (hairy crabgrass) assessed as inhibition of fresh weed plant weights at 600 g ai/ha using pre-emergence treatment protocol under greenhouse conditions relative to untreated control; type: functional; in short: as §2
Portulaca oleracea [18] = assay: Herbicidal activity against Portulaca oleracea assessed as inhibition of root growth at […] measured 7 days post treatment; type: functional; parameters: dose or concentration left out as unconfirmed; conditions: 168 h, read-out: GI
Digitaria sanguinalis [19] = assay: Herbicidal activity against Digitaria sanguinalis (hairy crabgrass) assessed as inhibition of fresh weed plant weights at 800 g ai/ha using pre-emergence treatment protocol under field trials conditions measured 30 days post soil treatment relative to untreated control; type: functional; conditions: 720 h; in short: as §1
Digitaria sanguinalis [20] = assay: Herbicidal activity against Digitaria sanguinalis (hairy crabgrass) assessed as inhibition of fresh weed plant weights at 600 g ai/ha using pre-emergence treatment protocol under field trials conditions measured 30 days post soil treatment relative to untreated control; type: functional; conditions: 720 h; in short: as §1
Digitaria sanguinalis [21] = assay: Herbicidal activity against Digitaria sanguinalis (hairy crabgrass) assessed as inhibition of fresh weed plant weights at 400 g ai/ha using pre-emergence treatment protocol under field trials conditions measured 30 days post soil treatment relative to untreated control; type: functional; conditions: 720 h; in short: as §1
Digitaria sanguinalis [22] = assay: Herbicidal activity against Digitaria sanguinalis (hairy crabgrass) assessed as inhibition of fresh weed plant weights at 300 g ai/ha using pre-emergence treatment protocol under field trials conditions measured 30 days post soil treatment relative to untreated control; type: functional; conditions: 720 h; in short: as §1
[23] = tested on: Brassica rapa subsp. oleifera; assay: Toxicity against Brassica rapa subsp. oleifera var. JING GUAN 1 assessed as inhibition of fresh weed plant weights at 600 g ai/ha using pre-emergence treatment protocol under greenhouse conditions relative to untreated control; type: organism-based; conditions: in vivo, other; in short: as §2
[24] = tested on: Brassica rapa subsp. oleifera; assay: Toxicity against Brassica rapa subsp. oleifera var. JING GUAN 1 assessed as inhibition of fresh weed plant weights at 300 g ai/ha using pre-emergence treatment protocol under greenhouse conditions relative to untreated control; type: organism-based; conditions: in vivo, other; in short: as §2
[25] = tested on: Brassica rapa subsp. oleifera; assay: Toxicity against Brassica rapa subsp. oleifera var. JING GUAN 1 assessed as inhibition of fresh weed plant weights at 150 g ai/ha using pre-emergence treatment protocol under greenhouse conditions relative to untreated control; type: organism-based; conditions: in vivo, other; in short: as §2
Portulaca oleracea [26] = assay: Herbicidal activity against Portulaca oleracea assessed as inhibition of shoot growth at […] measured 7 days post treatment; type: functional; conditions: 168 h, read-out: GI
In short: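 Petri-dish agar assay. A 10 g/L stock of compound in acetone was mixed into molten agar; the untreated control was agar without compound. Seeds were placed on the agar surface and the cups were covered with glass lids. Incubation was 25 ± 1 °C, 50-55% RH, 12 h light/12 h dark, for 7 days. Root and shoot lengths were measured and growth inhibition calculated against the control, in three replicates.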

Molecule `Cc1nn(CC(F)(F)F)c(CS(=O)(=O)C2=NOC(C)(C)C2)c1Cl` has an Activity (Zea mays) of 0%, an inhibition at 600 g/ha (Convolvulus arvensis) of 27% and an inhibition at 400 g/ha (Portulaca oleracea [1]) of 85%. For the same molecule, the inhibition at 300 g/ha (Portulaca oleracea [2]) was 80%, the inhibition at 800 g/ha (Eleusine indica [3]) was 99% and the inhibition at 600 g/ha (Eleusine indica [4]) was 98%. It also gave an inhibition at 300 g/ha (Eleusine indica [5]) of 97%, an inhibition at 800 g/ha (Echinochloa crus-galli [6]) of 100% and an inhibition at 600 g/ha (Echinochloa crus-galli [7]) of 100%. It also gave an inhibition at 400 g/ha (Echinochloa crus-galli [8]) of 100%, an inhibition at 300 g/ha (Echinochloa crus-galli [9]) of 100% and an inhibition at 600 g/ha (Portulaca oleracea [10]) of 99%. It also gave an inhibition at 300 g/ha (Portulaca oleracea [11]) of 97%, an inhibition at 150 g/ha (Portulaca oleracea [12]) of 70% and an inhibition at 300 g/ha (Echinochloa crus-galli [13]) of 100%. It also gave an inhibition at 300 g/ha (Digitaria sanguinalis [14]) of 97%, an inhibition at 150 g/ha (Digitaria sanguinalis [15]) of 86% and an inhibition at 600 g/ha (Eleusine indica [16]) of 100%. The inhibition at 600 g/ha (Digitaria sanguinalis [17]) was 100%, the inhibition of growth (Portulaca oleracea [18]) was 63% and the inhibition at 800 g/ha (Digitaria sanguinalis [19]) was 100%. It also gave an inhibition at 600 g/ha (Digitaria sanguinalis [20]) of 100%, an inhibition at 400 g/ha (Digitaria sanguinalis [21]) of 98% and an inhibition at 300 g/ha (Digitaria sanguinalis [22]) of 95%. The “inhibition (INH)” value [23] was 11%, the “inhibition (INH)” value [24] was 12% and the “inhibition (INH)” value [25] was 7%. The inhibition of growth at 100000 µg/mL (Portulaca oleracea [26]) was 54%.
